Experimental findings from ChEMBL document CHEMBL1795232, “Benzoxazinones as potent positive allosteric AMPA receptor modulators: part I” (Bioorg Med Chem Lett, 2011) are described below.

Each structure is given as a SMILES string.

The species named for assay [1] is Rattus norvegicus. The assay can be described thus: Positive allosteric modulation at AMPA receptor in Sprague-Dawley rat embryonic hippocampal neuron assessed as concentration required to double the steady-state current induced by glutamate by patch-clamp assay. The assay is classed as tissue-based. The settings on record: Hippocampus. In short, it runs like this: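 Hippocampal neurons from E18 Sprague-Dawley rats, cultured 4-7 days, whole-cell voltage-clamped at -80 mV at room temperature. Cells were pretreated 20 s with saline or modulator by superfusion, then given 500 µM glutamate with or without modulator for 1 s. Mean plateau current at 600-900 ms was taken. EC2x is the concentration doubling the steady-state glutamate current.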

For assay [2], the species on record is Rattus norvegicus. The assay can be described thus: Positive allosteric modulation at AMPA receptor in Sprague-Dawley rat adult hippocampal slice assessed as increase in field excitatory postsynaptic potential amplitude at 10 uM. Type of assay: tissue-based. Conditions: Hippocampus. In short, it runs like this:
(§1)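 Transverse hippocampal slices from adult male Sprague-Dawley rats (4-6 weeks) held on nylon net in a rapid-flow linear interface chamber. Schaffer-commissural fibers stimulated with paired pulses (200 ms interval) at 0.05 Hz. After a 20-30 min stable baseline, compound infused 30 min, then washed out with control ACSF. DMSO stocks diluted into ACSF. Read-out was percentage increase in fEPSP amplitude.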

Assay [3] in a line: Displacement of [3H]AMPAKINE from AMPA receptor in rat forebrain.
The species entered for assay [4] is Rattus norvegicus. The experiment in a line: Positive allosteric modulation at AMPA receptor in Sprague-Dawley rat adult hippocampal slice assessed as increase in field excitatory postsynaptic potential amplitude at 30 uM. The assay is classed as tissue-based. Conditions: Hippocampus. In short, it runs like this:
as §1

For assay [5], the species on record is Rattus norvegicus. The experiment in a line: Positive allosteric modulation at AMPA receptor in Sprague-Dawley rat adult hippocampal slice assessed as increase in field excitatory postsynaptic potential amplitude at 3 uM. Type of assay: tissue-based. The settings on record: Hippocampus. In short, it runs like this:
as §1

For assay [6], the species on record is Rattus norvegicus. The experiment in a line: Positive allosteric modulation at AMPA receptor in Sprague-Dawley rat adult hippocampal slice assessed as increase in field excitatory postsynaptic potential amplitude at 1 uM. Type of assay: tissue-based. Conditions: Hippocampus. The method in brief: as §1

For `CC(CNS(=O)(=O)C(C)C)c1ccc(-c2ccsc2)cc1` (stereo unspecified), the Activity in the assay filed under Rattus norvegicus [1] came out at 0.07 µM.
Turning to `COc1ccc(C(=O)N2CCCC2=O)cc1`, in the assay listed under Rattus norvegicus [1], the Activity was > 1000 µM.
On to `CC(C)N1COc2cc3c(cc2C1=O)OC1CCCN1C3=O` (stereo unspecified), for which the Activity in the assay filed under Rattus norvegicus [1] was found to be 0.9 µM; in the assay listed under Rattus norvegicus [2], 3%. Also, in assay [3], the Ki stood at 100 µM.
Turning to `O=C1c2cc3c(cc2OCN1CCF)C(=O)N1CCCC1O3` (stereo unspecified), the Activity in the assay filed under Rattus norvegicus [1] was determined as 0.5 µM; in the assay listed under Rattus norvegicus [2] it was 9%. Moreover, the Ki in assay [3] came out at 33 µM.
On to `CN1COc2cc3c(cc2C1=O)OC1CCCN1C3=O` (stereo unspecified), for which the Activity in the assay listed under Rattus norvegicus [1] stood at 0.1 µM; in the assay listed under Rattus norvegicus [2], 19%. Besides, affinity in assay [3] was put at a Ki of 18 µM.
For the compound `O=C1NCOc2cc3c(cc21)OC1CCCN1C3=O` (stereo unspecified), the values for the Activity in the assay listed under Rattus norvegicus [4] and in the assay listed under Rattus norvegicus [1] were 5% and 5 µM, respectively. For the same compound, the affinity in assay [3] corresponds to a Ki of 225 µM.
With `C#CCN1COc2cc3c(cc2C1=O)OC1CCCN1C3=O` (stereo unspecified), the Activity came out at 0.25 µM in the assay listed under Rattus norvegicus [1] and 6% in the assay filed under Rattus norvegicus [5]. The same compound came in with a Ki in assay [3] of 7 µM.
`O=C1c2cc3c(cc2OCN1C1CCCC1)C(=O)N1CCCC1O3` (stereo unspecified): the Activity in the assay listed under Rattus norvegicus [1] came to 7 µM. The same compound showed an inhibitory constant (Ki) in assay [3] of 163 µM.
For `C=CCN1COc2cc3c(cc2C1=O)OC1CCCN1C3=O` (stereo unspecified), the Activity in the assay filed under Rattus norvegicus [1] stood at 0.5 µM. Further, in assay [3], the affinity corresponds to a Ki of 18 µM.
`CCCN1COc2cc3c(cc2C1=O)OC1CCCN1C3=O` (stereo unspecified): the figures for the Activity in the assay listed under Rattus norvegicus [1] and in the assay listed under Rattus norvegicus [6] were 2.5 µM and 0%, respectively. The compound further displayed a Ki in assay [3] of 70 µM.
For the compound `O=C1c2cc3c(cc2OC2CCCN12)OC1CCCN1C3=O` (stereo unspecified), the Activity in the assay filed under Rattus norvegicus [1] amounted to 2.6 µM.
As to `O=C1c2cc3c(cc2OC2CCCN12)COCO3` (stereo unspecified), in the assay listed under Rattus norvegicus [1], the Activity was 1.1 µM.
`O=C1c2cc3c(cc2OC2CCCN12)OCOC3` (stereo unspecified): the Activity in the assay listed under Rattus norvegicus [1] is 22 µM.
Turning to `CC(C)CN1COc2cc3c(cc2C1=O)OC1CCCN1C3=O` (stereo unspecified), the Activity in the assay filed under Rattus norvegicus [1] worked out at 41 µM.
In the case of `O=C1c2cc3c(cc2OC2CCCN12)C(=O)N1CCCC1O3` (stereo unspecified), the Activity in the assay listed under Rattus norvegicus [1] amounted to 0.06 µM.
On to `CCN1COc2cc3c(cc2C1=O)OC1CCCN1C3=O` (stereo unspecified), for which the Activity stood at 0.2 µM in the assay listed under Rattus norvegicus [1] and 17% in the assay listed under Rattus norvegicus [2]. For the same compound, in assay [3], the Ki is 20 µM.
`NS(=O)(=O)c1cc2c(cc1Cl)NC(C1CC3C=CC1C3)NS2(=O)=O` (stereo unspecified): the Activity in the assay listed under Rattus norvegicus [1] turned out to be 1.6 µM.
On to `O=C1c2cc3c(cc2OC2CCCN12)OCCO3` (stereo unspecified), for which the Activity in the assay listed under Rattus norvegicus [1] worked out at 2.3 µM.
Regarding `O=C1c2cc3c(cc2OCN1C1CC1)C(=O)N1CCCC1O3` (stereo unspecified), the Activity in the assay filed under Rattus norvegicus [1] turned out to be 0.8 µM; in the assay filed under Rattus norvegicus [2] it was 10%. Further, the affinity in assay [3] corresponds to a Ki of 26 µM.
As for `O=C1c2cc3c(cc2OC2CCCN12)CCCO3` (stereo unspecified), the Activity in the assay filed under Rattus norvegicus [1] turned out to be 1.1 µM.
As to `O=C1c2cc3c(cc2OCN1CC(F)(F)F)C(=O)N1CCCC1O3` (stereo unspecified), the Activity in the assay listed under Rattus norvegicus [1] was determined as 8.8 µM; in the assay filed under Rattus norvegicus [6] it was 0%. This compound came in with a Ki in assay [3] of 330 µM.
